Measured values from ChEMBL document CHEMBL5096186, “Design, Synthesis, and Biological Evaluation of Novel Pyrimido[4,5-b]indole Derivatives Against Gram-Negative Multidrug-Resistant Pathogens” (J Med Chem, 2021).
In brackets after ≈: the same amount, converted by molar mass.

Experiments:
[1] = test system: Escherichia coli; assay: Antibacterial activity against ESBL-producing multidrug resistant Escherichia coli assessed as reduction in bacterial growth incubated for 18 to 20 hrs by CLSI based microdilution method; type: functional; conditions: time 18-20 hrs
In short: (§1)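 Broth microdilution per CLSI. Compounds dissolved in DMSO (levofloxacin and meropenem in water) as 64 μg/mL stock, then serial twofold dilutions in broth giving 64 to 0.008 μg/mL. […] Clinical isolates tested as several strains per group; racemic GP-1 served as positive control; values given as MIC ranges.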

[2] = test system: Escherichia coli; assay: Antibacterial activity against multidrug resistant wild type Escherichia coli ATCC BAA-2340 assessed as reduction in bacterial growth incubated for 18 to 20 hrs by CLSI based microdilution method; type: functional; conditions: time 18-20 hrs; in short: as §1
[3] = test system: Escherichia coli; assay: Antibacterial activity against multidrug resistant wild type Escherichia coli NCTC 13353 assessed as reduction in bacterial growth incubated for 18 to 20 hrs by CLSI based microdilution method; type: functional; conditions: time 18-20 hrs; in short: as §1
[4] = test system: Klebsiella pneumoniae; assay: Antibacterial activity against KPC2-producing multidrug resistant Klebsiella pneumoniae assessed as reduction in bacterial growth incubated for 18 to 20 hrs by CLSI based microdilution method; type: functional; conditions: time 18-20 hrs; in short: as §1
[5] = test system: Klebsiella pneumoniae; assay: Antibacterial activity agains wild type Klebsiella pneumoniae ATCC BAA-1705 assessed as reduction in bacterial growth incubated for 18 to 20 hrs by CLSI based microdilution method; type: functional; conditions: time 18-20 hrs
In short: (§2)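 CLSI broth microdilution. Compounds in DMSO (levofloxacin and meropenem in water), serial twofold dilutions in broth, 64 to 0.008 μg/mL. […] Results reported as MIC ranges across strains.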

[6] = test system: Klebsiella pneumoniae; assay: Antibacterial activity agains wild type Klebsiella pneumoniae ATCC BAA-2470 assessed as reduction in bacterial growth incubated for 18 to 20 hrs by CLSI based microdilution method; type: functional; conditions: time 18-20 hrs; in short: as §1
[7] = test system: Acinetobacter baumannii; assay: Antibacterial activity agains OXA23-producing multidrug resistant Acinetobacter baumannii assessed as reduction in bacterial growth incubated for 18 to 20 hrs by CLSI based microdilution method; type: functional; conditions: time 18-20 hrs; in short: as §1
[8] = test system: Acinetobacter baumannii; assay: Antibacterial activity against wild type Acinetobacter baumannii NCTC 13304 assessed as reduction in bacterial growth incubated for 18 to 20 hrs by CLSI based microdilution method; type: functional; conditions: time 18-20 hrs; in short: as §1
[9] = test system: Pseudomonas aeruginosa; assay: Antibacterial activity against IMP4-producing multidrug resistant Pseudomonas aeruginosa assessed as reduction in bacterial growth incubated for 18 to 20 hrs by CLSI based microdilution method; type: functional; conditions: time 18-20 hrs; in short: as §1
[10] = test system: Pseudomonas aeruginosa; assay: Antibacterial activity against wild type Pseudomonas aeruginosa ATCC 27853 assessed as reduction in bacterial growth incubated for 18 to 20 hrs by CLSI based microdilution method; type: functional; conditions: time 18-20 hrs; in short: as §2
[11] = test system: Staphylococcus aureus; assay: Antibacterial activity against methicillin-sensitive Staphylococcus aureus strains 15 1 to 4 assessed as reduction in bacterial growth incubated for 18 to 20 hrs by CLSI based microdilution method; type: functional; conditions: time 18-20 hrs; in short: as §1
[12] = test system: Staphylococcus epidermidis; assay: Antibacterial activity against methicillin-sensitive Staphylococcus epidermidis strains 15 1 to 4 assessed as reduction in bacterial growth incubated for 18 to 20 hrs by CLSI based microdilution method; type: functional; conditions: time 18-20 hrs; in short: as §1
[13] = test system: Escherichia coli; assay: Antibacterial activity against ESBL-producing Escherichia coli ATCC 35218 strains 15 1 to 3 assessed as reduction in bacterial growth incubated for 18 to 20 hrs by CLSI based microdilution method; type: functional; conditions: time 18-20 hrs; in short: as §2
[14] = test system: Escherichia coli; assay: Antibacterial activity against Escherichia coli ATCC 35218 strains 15 1 to 3 assessed as reduction in bacterial growth incubated for 18 to 20 hrs by CLSI based microdilution method; type: functional; conditions: time 18-20 hrs; in short: as §2
[15] = test system: Pseudomonas aeruginosa; assay: Antibacterial activity against multidrug resistant Pseudomonas aeruginosa strains 15 1 to 3 assessed as reduction in bacterial growth incubated for 18 to 20 hrs by CLSI based microdilution method; type: functional; conditions: time 18-20 hrs; in short: as §1
[16] = Metabolic stability in rat liver microsome assessed as elimination half life at 0.1 uM in presence of NADPH incubated upto 60 mins by LC-MS/MS analysis; type: ADME; conditions: liver microsomes, read-out: beta t1/2
In short: (§3)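 Compound at 0.1 μM final, in 0.01% DMSO with 0.005% BSA. Incubated with rat or human liver microsomes at 0.33 mg/mL in 0.1 M Tris-HCl, pH 7.4, with 5 mM MgCl₂ and 1 mM NADPH, at 37 °C. Samples at 0, 7, 17, 30 and 60 min quenched with cold methanol and analysed by LC-MS/MS. Half-life, Cl_int and MF% derived as previously described.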

[17] = Metabolic stability in human liver microsome assessed as elimination half life at 0.1 uM in presence of NADPH incubated upto 60 mins by LC-MS/MS analysis; type: ADME; conditions: liver microsomes, read-out: beta t1/2; in short: as §3
[18] = Metabolic stability in rat liver microsome assessed as intrinsic clearance at 0.1 uM in presence of NADPH incubated upto 60 mins by LC-MS/MS analysis; type: ADME; conditions: microsomes, 1 h; in short: as §3
[19] = Metabolic stability in human liver microsome assessed as intrinsic clearance at 0.1 uM in presence of NADPH incubated upto 60 mins by LC-MS/MS analysis; type: ADME; conditions: microsomes, 1 h; in short: as §3
[20] = Metabolic stability in rat liver microsome assessed as metabolic bioavailability at 0.1 uM in presence of NADPH incubated upto 60 mins by LC-MS/MS analysis; type: ADME; conditions: liver microsomes; in short: as §3
[21] = Metabolic stability in human liver microsome assessed as metabolic bioavailability at 0.1 uM in presence of NADPH incubated upto 60 mins by LC-MS/MS analysis; type: ADME; conditions: liver microsomes; in short: as §3
[22] = test system: Staphylococcus aureus; assay: Antibacterial activity against methicillin-resistant Staphylococcus aureus strains 15 1 to 4 assessed as reduction in bacterial growth incubated for 18 to 20 hrs by CLSI based microdilution method; type: functional; conditions: time 18-20 hrs; in short: as §1
[23] = target: hERG (KCNH2) potassium channel (Homo sapiens, UniProt Q12809); assay: Inhibition of hERG potassium channel assessed as maximum inhibition rate at 40 uM at -80 mV holding potential incubated for 120 seconds by whole cell-automated voltage clamp analysis assay relative to control; type: toxicity; conditions: time 120 sec
In short: (§4)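 Automated whole-cell patch clamp, holding potential −80 mV. Voltage protocol applied every 20 s. Baseline set with external solution containing 0.1% DMSO and stabilised 3 min. Compound applied until steady state, at least 3 min, then washout. Maximum tested concentration 40 μM, or 3 μM for cisapride as positive control.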

[24] = target: Voltage-gated inwardly rectifying potassium channel KCNH2 (Homo sapiens, UniProt Q12809); assay: Inhibition of hERG potassium channel assessed as […] at -80 mV holding potential incubated for 120 seconds by whole cell-automated voltage clamp analysis assay; type: toxicity; in short: as §4
Sequence of Voltage-gated inwardly rectifying potassium channel KCNH2 (Q12809 whole entry): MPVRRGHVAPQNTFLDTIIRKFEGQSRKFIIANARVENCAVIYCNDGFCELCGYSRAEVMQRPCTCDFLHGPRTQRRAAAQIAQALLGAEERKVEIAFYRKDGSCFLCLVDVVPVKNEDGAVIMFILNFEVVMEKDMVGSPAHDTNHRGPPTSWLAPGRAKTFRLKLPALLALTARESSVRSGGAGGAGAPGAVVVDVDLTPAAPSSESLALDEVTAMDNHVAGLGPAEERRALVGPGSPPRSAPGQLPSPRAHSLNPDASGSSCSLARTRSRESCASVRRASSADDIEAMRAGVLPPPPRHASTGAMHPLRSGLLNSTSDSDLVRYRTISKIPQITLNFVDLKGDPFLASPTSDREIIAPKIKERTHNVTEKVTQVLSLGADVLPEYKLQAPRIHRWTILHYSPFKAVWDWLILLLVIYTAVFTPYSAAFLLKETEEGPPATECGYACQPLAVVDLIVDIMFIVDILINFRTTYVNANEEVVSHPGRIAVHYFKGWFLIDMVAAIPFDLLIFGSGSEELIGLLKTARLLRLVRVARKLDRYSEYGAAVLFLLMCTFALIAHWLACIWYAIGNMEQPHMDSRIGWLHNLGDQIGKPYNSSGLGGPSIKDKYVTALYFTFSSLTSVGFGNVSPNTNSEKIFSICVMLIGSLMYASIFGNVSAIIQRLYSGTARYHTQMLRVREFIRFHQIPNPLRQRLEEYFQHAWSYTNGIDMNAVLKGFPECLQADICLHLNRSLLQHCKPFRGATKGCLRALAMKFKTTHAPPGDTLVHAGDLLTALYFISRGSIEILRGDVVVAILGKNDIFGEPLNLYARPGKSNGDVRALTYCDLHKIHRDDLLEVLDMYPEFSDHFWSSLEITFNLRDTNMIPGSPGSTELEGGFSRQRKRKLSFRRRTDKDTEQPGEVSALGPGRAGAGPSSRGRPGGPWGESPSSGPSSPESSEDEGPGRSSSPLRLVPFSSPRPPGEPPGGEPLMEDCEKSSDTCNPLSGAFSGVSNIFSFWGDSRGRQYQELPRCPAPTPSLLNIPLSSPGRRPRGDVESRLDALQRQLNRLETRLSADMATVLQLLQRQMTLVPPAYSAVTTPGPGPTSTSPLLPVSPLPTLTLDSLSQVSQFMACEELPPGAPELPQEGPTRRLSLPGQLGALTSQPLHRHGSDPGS

Sequence of hERG (KCNH2) potassium channel (Q12809 whole entry): as above

Structure (SMILES)	MIC [1]	MIC [2]	MIC [3]	MIC [4]	MIC [5]	MIC [6]	MIC [7]	MIC [8]	MIC [9]	MIC [10]	MIC [11]	MIC [12]	MIC [13]	MIC [14]	MIC [15]	further results
C[C@@H](O)[C@H]1C(=O)N2C(C(=O)O)=C(S[C@@H]3CN[C@H](C(=O)N(C)C)C3)[C@H](C)[C@H]12 [MEROPENEM]	0.25 µg/mL (≈ 0.652 µM)	4 µg/mL (≈ 10.4 µM)	0.06 µg/mL (≈ 0.156 µM)	≥ 64 µg/mL	16 µg/mL (≈ 41.7 µM)	16 µg/mL (≈ 41.7 µM)	> 32 µg/mL	> 32 µg/mL	8 µg/mL (≈ 20.9 µM)	1 µg/mL (≈ 2.61 µM)						
CCC(CN)=C1CN(c2nc(Oc3cnc(C(C)(C)O)nc3)nc3[nH]c4c(NC)cc(F)cc4c23)C1											< 0.008 µg/mL	< 0.008 µg/mL	1 µg/mL (≈ 2.03 µM)	0.5 µg/mL (≈ 1.02 µM)	> 16 µg/mL	
[2H]C([2H])([2H])Nc1cc(F)cc2c1[nH]c1nc(Oc3cnc(C)nc3)nc(N3CC(=C(CC)CN)C3)c12	0.5 µg/mL (≈ 1.11 µM)	0.25 µg/mL (≈ 0.554 µM)	0.125 µg/mL (≈ 0.277 µM)	1 µg/mL (≈ 2.21 µM)	4 µg/mL (≈ 8.86 µM)	2 µg/mL (≈ 4.43 µM)	0.25 µg/mL (≈ 0.554 µM)	0.25 µg/mL (≈ 0.554 µM)	4 µg/mL (≈ 8.86 µM)	2 µg/mL (≈ 4.43 µM)						half-life at 0.1 µM [16]: 0.548 h; half-life at 0.1 µM [17]: 1.75 h; CLH [18]: 63.9 mL/min/g; CLH [19]: 20 mL/min/g; Fh at 1 h, 0.1 µM [20]: 41%; Fh at 1 h, 0.1 µM [21]: 49.6%
CNc1cc(F)cc2c1[nH]c1nc(Oc3cnc(C)nc3)nc(N3CC/C(=C(/F)CN)C3)c12											< 0.008 µg/mL	< 0.008 µg/mL	0.125 µg/mL (≈ 0.276 µM)	0.06 µg/mL (≈ 0.133 µM)	2 µg/mL (≈ 4.42 µM)	MIC [22]: 0.008 µg/mL (≈ 0.0177 µM)
CCC(CO)=C1CN(c2nc(Oc3cnc(C)nc3)nc3[nH]c4c(NC)cc(F)cc4c23)C1											< 0.008 µg/mL	< 0.008 µg/mL	0.25 µg/mL (≈ 0.556 µM)	0.25 µg/mL (≈ 0.556 µM)	≥ 64 µg/mL	half-life at 0.1 µM [16]: 0.76 h; half-life at 0.1 µM [17]: 1.27 h; CLH [18]: 256.1 mL/min/g; CLH [19]: 51.4 mL/min/g; Fh at 1 h, 0.1 µM [20]: 14.8%; Fh at 1 h, 0.1 µM [21]: 27.6%
CC(C)(O/N=C(\C(=O)N[C@@H]1C(=O)N2C(C(=O)[O-])=C(C[N+]3(CCNC(=O)c4ccc(O)c(O)c4Cl)CCCC3)CS[C@H]12)c1csc(N)n1)C(=O)O [CEFIDEROCOL]	0.25 µg/mL (≈ 0.332 µM)	4 µg/mL (≈ 5.32 µM)	4 µg/mL (≈ 5.32 µM)	2 µg/mL (≈ 2.66 µM)	32 µg/mL (≈ 42.5 µM)	> 64 µg/mL	2 µg/mL (≈ 2.66 µM)	2 µg/mL (≈ 2.66 µM)	1 µg/mL (≈ 1.33 µM)	4 µg/mL (≈ 5.32 µM)						
CCC(CN)=C1CN(c2nc(S(C)(=O)=O)nc3[nH]c4c(NC)cc(F)cc4c23)C1											> 16 µg/mL	> 16 µg/mL	> 16 µg/mL	> 16 µg/mL	> 16 µg/mL	
[2H]C([2H])([2H])Nc1cc(F)cc2c1[nH]c1nc(Oc3cnc(C(C)O)nc3)nc(N3CC(=C(CC)CN)C3)c12 (stereo unspecified)	4 µg/mL (≈ 8.31 µM)	2 µg/mL (≈ 4.15 µM)	1 µg/mL (≈ 2.08 µM)	4 µg/mL (≈ 8.31 µM)	8 µg/mL (≈ 16.6 µM)	8 µg/mL (≈ 16.6 µM)	2 µg/mL (≈ 4.15 µM)	2 µg/mL (≈ 4.15 µM)	16 µg/mL (≈ 33.2 µM)	8 µg/mL (≈ 16.6 µM)						
[2H]C([2H])([2H])Nc1cc(F)cc2c1[nH]c1nc(Oc3cnc(C)nc3)nc(N3CC(=C(C)[C@H](C)N)C3)c12	0.5 µg/mL (≈ 1.11 µM)	0.5 µg/mL (≈ 1.11 µM)	0.125 µg/mL (≈ 0.277 µM)	2 µg/mL (≈ 4.43 µM)	8 µg/mL (≈ 17.7 µM)	2 µg/mL (≈ 4.43 µM)	0.5 µg/mL (≈ 1.11 µM)	0.5 µg/mL (≈ 1.11 µM)	8 µg/mL (≈ 17.7 µM)	2 µg/mL (≈ 4.43 µM)						
CNc1cc(F)cc2c1[nH]c1nc(Oc3cnc(C)nc3)nc(N3CC/C(=C(\F)CN)C3)c12											< 0.008 µg/mL	< 0.008 µg/mL	0.015 µg/mL (≈ 0.0332 µM)	< 0.06 µg/mL	2 µg/mL (≈ 4.42 µM)	MIC [22]: 0.008 µg/mL (≈ 0.0177 µM); inhibition at 2 min, 40 µM [23]: 41.6%; IC50 [24]: > 40 µM
CNc1cc(F)cc2c1[nH]c1nc(Oc3cnc(C)nc3)nc(N3CC(=C(C)CO)C3)c12											< 0.03 µg/mL	< 0.03 µg/mL	> 64 µg/mL	0.25 µg/mL (≈ 0.574 µM)	> 64 µg/mL	
